Legend:
[1] = Retardation factor, Rf of the compound; type: physicochemical
Outline: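 Thin-layer chromatography on SiO2 plates; eluent A, CHCl3-CH3OH-HOAc (98:1:1), other eluents as designated.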

[2] = species: Mus musculus; test: Binding affinity to prostaglandin receptor in Charles River CD-1 mouse ovary assessed as increase in cAMP accumulation using [8-14C]adenine at 25 ug/ml after 30 mins relative to control; type: tissue-based; details: Female gonad
Outline: (§1)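 Virgin female mice over 70 days old; three ovaries per tube (15-25 mg), denuded of fat, preincubated 60 min at 37 °C in aerated Krebs-Ringer phosphate buffer pH 7.2 with 1 μCi [8-14C]adenine to label ATP. Then 0.2 mL 0.05 M theophylline in 0.15 M NaCl plus compound in 0.1 mL Me2SO added; 30 min, 37 °C. TCA stop, homogenization, [14C]-cAMP isolated including paper chromatography.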

[3] = species: Mus musculus; test: Binding affinity to prostaglandin receptor in Charles River CD-1 mouse ovary assessed as increase in cAMP accumulation using [8-14C]adenine at 100 ug/ml after 30 mins relative to control; type: tissue-based; details: Female gonad; outline: as §1
[4] = species: Rattus norvegicus; test: Displacement of [3H-PGE1] from Sprague-Dawley rat kidney prostaglandin receptor after 60 mins by scintillation counting analysis
Outline: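 Kidney plasma membrane binding fraction from male rats (120-150 g); 125 μg of it incubated with 0.4 ng [3H]-PGE1 and test compound, 60 min, 37 °C. Diluted with 0.01 M Tris HCl-saline pH 7.5, bound label collected by filtration, rinsed, counted by liquid scintillation. Duplicate runs at each of three concentrations.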

[5] = species: Mus musculus; test: Binding affinity to prostaglandin receptor in Charles River CD-1 mouse ovary assessed as increase in cAMP accumulation using [8-14C]adenine at 1 ug/ml after 30 mins relative to control; type: tissue-based; details: Female gonad; outline: as §1
[6] = species: Mus musculus; test: Binding affinity to prostaglandin receptor in Charles River CD-1 mouse ovary assessed as increase in cAMP accumulation using [8-14C]adenine at 10 ug/ml after 30 mins relative to control; type: tissue-based; details: Female gonad; outline: as §1
[7] = species: Mus musculus; test: Binding affinity to prostaglandin receptor in Charles River CD-1 mouse ovary assessed as increase in cAMP accumulation using [8-14C]adenine at 50 ug/ml after 30 mins relative to control; type: tissue-based; details: Female gonad; outline: as §1
[8] = species: Mus musculus; test: Binding affinity to prostaglandin receptor in Charles River CD-1 mouse ovary assessed as increase in cAMP accumulation using [8-14C]adenine at 200 ug/ml after 30 mins relative to control; type: tissue-based; details: Female gonad; outline: as §1
[9] = species: Mus musculus; test: Binding affinity to prostaglandin receptor in Charles River CD-1 mouse ovary assessed as increase in cAMP accumulation using [8-14C]adenine at 0.1 ug/ml after 30 mins relative to control; type: tissue-based; details: Female gonad; outline: as §1
[10] = species: Mus musculus; test: Binding affinity to prostaglandin receptor in Charles River CD-1 mouse ovary assessed as increase in cAMP accumulation using [8-14C]adenine at 0.01 ug/ml after 30 mins relative to control; type: tissue-based; details: Female gonad; outline: as §1
[11] = species: Mus musculus; test: Binding affinity to prostaglandin receptor in Charles River CD-1 mouse ovary assessed as increase in cAMP accumulation using [8-14C]adenine at 0.05 ug/ml after 30 mins relative to control; type: tissue-based; details: Female gonad; outline: as §1
[12] = Dissociation constant, pKa of the compound; type: physicochemical

## CCCCCCCCc1c[nH]c(=O)n1CCCCCCC(=O)O
[1]
  Rf: 0.84
[2]
  fold change (FC): 5
[3]
  fold change (FC): 9
[4]
  Activity: 19.6 µgequiv

## CCCCCC(O)CCCC(CCCCCCC(=O)O)C(C)=O (configuration not stated)
[5]
  fold change (FC): 2
[2]
  fold change (FC): 14
[3]
  fold change (FC): 23
[4]
  Activity: 833 ngequiv
[6]
  fold change (FC): 11
[7]
  fold change (FC): 16
[8]
  fold change (FC): 16

## CCCCCC(O)CCCC(CCCCCCC(=O)O)S(C)(=O)=O (configuration not stated)
[5]
  fold change (FC): 14
[2]
  fold change (FC): 27
[3]
  fold change (FC): 38
[9]
  fold change (FC): 2
[6]
  fold change (FC): 24

## CCCCC[C@H](O)/C=C/[C@H]1[C@H](O)CC(=O)[C@@H]1CCCCCCC(=O)O
[5]
  fold change (FC): 54
[2]
  fold change (FC): 62
[3]
  fold change (FC): 62
[4]
  Activity: 1 ngequiv
[10]
  fold change (FC): 8
[11]
  fold change (FC): 25
[9]
  fold change (FC): 29
[6]
  fold change (FC): 60

## CCCCC[C@H](O)CC[C@H]1CCC(=O)[C@@H]1CCCCCCC(=O)O
[5]
  fold change (FC): 10
[2]
  fold change (FC): 26
[6]
  fold change (FC): 25
[7]
  fold change (FC): 19

## CCCCCC(O)CCC1CCC(=O)N1CCCCCCC(=O)O (mixture of isomers)
[1]
  Rf: 0.15
[12]
  pKa: 5.25
[5]
  fold change (FC): 0.9
[2]
  fold change (FC): 8
[3]
  fold change (FC): 18
[4]
  Activity: 4.6 µgequiv

## CCCCCC(O)CCC1SCC(=O)N1CCCCCCC(=O)O (mixture of isomers)
[1]
  Rf: 0.12
[5]
  fold change (FC): 1.4
[2]
  fold change (FC): 8
[3]
  fold change (FC): 25
[4]
  Activity: 0.39 µgequiv

## CCCCCC(O)CCC1N(CCCCCCC(=O)O)C(=O)CS1(=O)=O (mixture of isomers)
[1]
  Rf: 0.24
[5]
  fold change (FC): 5
[2]
  fold change (FC): 27
[3]
  fold change (FC): 37
[4]
  Activity: 0.06 µgequiv
[6]
  fold change (FC): 23

## O=C(O)CCCCCCN1C(=O)CS(=O)(=O)C1CCC(O)COc1ccc(F)cc1 (mixture of isomers)
[1]
  Rf: 0.13
[2]
  fold change (FC): 2
[3]
  fold change (FC): 7

## CCCCCCCCC1CCC(=O)N1CCCCCCC(=O)O (racemic)
[1]
  Rf: 0.25
[5]
  fold change (FC): 0.7
[2]
  fold change (FC): 8
[3]
  fold change (FC): 13
[4]
  Activity: 8.3 µgequiv

## CCCCCCCCC1C(=O)NC(=O)N1CCCCCCC(=O)O (racemic)
[1]
  Rf: 0.2
[2]
  fold change (FC): 3
[3]
  fold change (FC): 6
[4]
  Activity: 5 µgequiv
